Data set [1] has as its system Mus musculus. Briefly: Anticonvulsant activity in ip dosed albino mouse assessed as protection against scPTZ-induced seizures after 4 hrs. Type of data set: functional. The method in brief:
(§1)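 Male albino mice (20-25 g) given test compounds i.p., suspended in 30% PEG 200, at 0.01 ml/g body weight, at 30, 100 and 300 mg/kg to 1–6 animals. Seizure protection checked 0.5 h and 4 h after dosing. Value is the minimal dose protecting 50% or more of animals.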

The test system of data set [2] is Mus musculus. The data set can be described thus: Anticonvulsant activity in ip dosed albino mouse assessed as protection against scPTZ-induced seizures after 0.5 hrs. Type of data set: functional. Summed up:
as §1

Data set [3] deals with Mus musculus. The data set can be described thus: Anticonvulsant activity in ip dosed albino mouse assessed as protection against MES-induced seizures after 0.5 hrs. Type of data set: functional. Summed up:
as §1

The test system of data set [4] is Mus musculus. The data set can be described thus: Reduction of immobility time in albino Swiss mouse at 100 mg/kg, ip pretreated for 1 hrs by forced swimming test. Particulars: route intraperitoneal. Type of data set: functional.
Data set [5] can be described thus: Neurotoxicity against ip dosed albino mouse assessed as inability of animal to maintain equilibrium on rod for 1 min after 0.5 hrs by rotarod test. Particulars: in vivo. (In general: Falling from the rotarod earlier than controls is read as motor impairment.)
Data set [6] relates to Mus musculus. The data set can be described thus: Anticonvulsant activity in ip dosed albino mouse assessed as protection against MES-induced seizures after 4 hrs. Type of data set: functional. Summed up: as §1
A short description of data set [7]: Neurotoxicity against ip dosed albino mouse assessed as inability of animal to maintain equilibrium on rod for 1 min after 4 hrs by rotarod test. Particulars: in vivo.

Broadly, the ED50 is the dose that gives a 50% effect, or the effect in half of the subjects.

Active and inactive are the calls of the source. The rule behind the calls is not given here.

`CCCC(CCC)C(=O)[O-].[Na+]` [VALPROATE SODIUM]: the ED50 result in data set [1] is “inactive”. In data set [2], the median effective dose (ED50) is 300 mg/kg.
Consider `O=C1NN(C(=O)c2ccccc2Cl)C(c2ccccc2)=N/C1=C/c1ccccc1Cl`, for which the median effective dose (ED50) was 30 mg/kg in data set [3], 30 mg/kg in data set [6], 100 mg/kg in data set [1] and 30 mg/kg in data set [2]. For the same molecule, the Time in data set [4] is 148.17 s. Also, the TD50 at 0.5 h in data set [5] is 300 mg/kg. In addition, the TD50 at 4 h in data set [7] was determined as 300 mg/kg.
As for `Cc1ccc(/C=C2/N=C(c3ccccc3)N(C(=O)Cc3ccc(Cl)cc3)NC2=O)cc1`, the ED50 in data set [3] worked out at 100 mg/kg; in data set [6], 300 mg/kg; in data set [1], 300 mg/kg; in data set [2], 100 mg/kg. For the same molecule, the TD50 at 0.5 h in data set [5] is 300 mg/kg. Also, in data set [7], the TD50 at 4 h came to 300 mg/kg.
Turning to `Cc1ccc(C(=O)N2NC(=O)/C(=C\c3ccc(O)cc3)N=C2c2ccccc2)cc1`, the ED50 in data set [3] was found to be 30 mg/kg; in data set [6] it was 100 mg/kg; in data set [1], 300 mg/kg; in data set [2], 100 mg/kg. Moreover, the Time in data set [4] is given as 147.33 s.
For `Cc1ccc(/C=C2/N=C(c3ccccc3)N(C(=O)c3ccc(Cl)cc3)NC2=O)cc1`, the ED50 in data set [3] was found to be 100 mg/kg; in data set [6], 300 mg/kg; in data set [1], 100 mg/kg; in data set [2], 100 mg/kg.
`NC(=O)N1c2ccccc2C=Cc2ccccc21` [CARBAMAZEPINE]: the Time in data set [4] was 169 s.
Take `COc1ccc(/C=C2/N=C(c3ccccc3)N(C(=O)c3ccc(Cl)cc3)NC2=O)cc1`: the figures for the ED50 in data set [3], in data set [1] and in data set [2] were 100 mg/kg, 300 mg/kg and 100 mg/kg, respectively. Further, the TD50 at 0.5 h in data set [5] is 300 mg/kg. Further, the ED50 entry in data set [6] is “inactive”. The TD50 at 4 h in data set [7] came to 300 mg/kg.
As to `O=C1NC(=O)C(c2ccccc2)(c2ccccc2)N1` [PHENYTOIN], the ED50 in data set [3] and in data set [6] was 30 mg/kg each time.
Consider `Cc1ccc(/C=C2/N=C(c3ccccc3)N(C(=O)COc3ccccc3)NC2=O)cc1`, for which the median effective dose (ED50) in data set [3], in data set [6] and in data set [2] was 300 mg/kg each time. Further, the ED50 result in data set [1] is “inactive”.
For the molecule `O=C1NN(C(=O)c2ccc(Cl)cc2)C(c2ccccc2)=N/C1=C/c1ccccc1`, the median effective dose (ED50) came out at 100 mg/kg in data set [3], 300 mg/kg in data set [6], 300 mg/kg in data set [1] and 100 mg/kg in data set [2]. Also, the TD50 at 0.5 h in data set [5] worked out at 300 mg/kg. Moreover, the TD50 at 4 h in data set [7] was determined as 300 mg/kg.
Consider `COc1ccc(/C=C2/N=C(c3ccccc3)N(C(=O)c3ccc(C)cc3)NC2=O)cc1`, for which the ED50 in data set [3] stood at 100 mg/kg; in data set [6], 100 mg/kg; in data set [1], 30 mg/kg; in data set [2] it was 30 mg/kg. Further, the Time in data set [4] is given as 151.5 s. The TD50 at 0.5 h in data set [5] amounted to 300 mg/kg. For the same molecule, the TD50 at 4 h in data set [7] is 300 mg/kg.
Consider `Cc1ccc(/C=C2/N=C(c3ccccc3)N(C(=O)c3ccc(C)cc3)NC2=O)cc1`, for which the ED50 in data set [3] is 100 mg/kg; in data set [6] it was 100 mg/kg; in data set [1] it was 30 mg/kg; in data set [2], 30 mg/kg. The Time in data set [4] was 145.83 s. In addition, in data set [5], the TD50 at 0.5 h is 300 mg/kg.
On to `O=C1NN(C(=O)c2ccc(F)cc2)C(c2ccccc2)=N/C1=C/c1ccc(O)cc1`, for which the ED50 in data set [3] and in data set [2] was 300 mg/kg each time. In addition, the ED50 entry in data set [6] and in data set [1] was “inactive” each time.

Source of the values: ChEMBL document CHEMBL1240430, “Design & synthesis of 2-(substituted aryloxy)-5-(substituted benzylidene)-3-phenyl-2,5-dihydro-1H-[1,2,4] triazin-6-one as potential anticonvulsant agents” (Eur J Med Chem, 2010).
